Screening data deposited in PubChem by several laboratories.
Many of the other results were omitted from the sample, so hits are more common in it than they were.
ABCB6 inh 2: ABCB6 transporter inhibitors, primary screen, K562-ABCB6 cells, flow cytometry, MLPCN library; 360,000 tested, 0.19% active; ATP-binding cassette sub-family B member 6 (Homo sapiens), Q9NP58; fluorescence ratio to DMSO, % at 10 µM; AID 602162, 2011; K562-ABCB6 porphyrin accumulation, 1 h; active compounds read low;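 active means fluorescence ratio to DMSO below 75%, the collection mean minus 3 SD; inconclusive means too few cells collected in the well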;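 further: signal is porphyrin accumulated inside mitochondria; 100% equals median channel fluorescence of DMSO control wells; lower ratio means ABCB6 inhibition with less porphyrin fluorescence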
Dynein cargo inh: inhibitors of GR-EGFP nuclear translocation, primary screen, dynein cargo transport inhibitor project, imaging, high-content, 3617.4 mouse cells; test concentration mostly 20 µM; stimulated with dexamethasone, 1 µM; active compounds read low; z-score, hits read low; 220,000 tested, 0.47% active; AID 1381, 2008;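 active means plate z-score of nuclear minus cytoplasmic receptor signal below a set negative limit, without overly bright fluorescence or cell loss, cut at about -3.5 in these data, passing the limit was not always enough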;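 further: z-score of nuclear minus cytoplasmic ring GR-EGFP intensity difference per well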
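Also added – dexamethasone, 1.0 µM final · Buffer or medium – tet-free, stripped-serum medium · Schedule – induction 48 h, compound 1 h, agonist 30 min · Detection – formaldehyde fixation, Hoechst nuclear stain, 10x automated fluorescence imaging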
p-CIP stab down: p/CIP-EGFP fusion destabilizers, primary screen, fluorescence, F442A cells; Q05BA5; 16 h; decrease of EGFP signal, % at 10 µM; 290,000 tested, 0.01% active;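 active means EGFP signal decrease of at least 30% at 10 µM or well 3 SD below plate mean, unless failing retest; inactive means the rest, including hits failing retest or dose response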
V-ATPase pH: regulators of yeast V-ATPase proton pumping, primary screen, pHLuorin cytosolic pH fluorescence. S. cerevisiae. response, % at 10 µM. 350,000 tested, 0.37% active. AID 504577, 2011; in the data active means response mostly above about 7.3%, no sharp cut-off; inactive means mostly below about 5.4%; further: actives read high
Cl transport mod: KCC2 cotransporter modulators, thallium flux, primary screen, cell-based, HEK293 KCC2, FluoZin-2 fluorescence, MLSMR. Solute carrier family 12 member 5 (Homo sapiens), Q9H2X9. KCC2 cells, thallium flux FluoZin-2 fluorescence. B-score of Tl+ flux slope (higher = more flux/activation; lower = inhibition) at 10 µM. 190,000 tested, 2.2% active;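 active means thallium flux slope and its plate-corrected score both differing from the plate sample mean at a set confidence after two filtering rounds, in either direction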;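 further: slope of fluorescence scaled to starting intensity during 10 to 20 s after thallium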
Dynein inh conf: dynein cargo transport inhibitors, GR-EGFP translocation, confirmation, imaging, high-content imaging, GR-EGFP cells | shares compounds with Dynein cargo inh | 3617.4 GR-EGFP nuclear translocation imaging, dexamethasone-induced | calls only at 20 µM | 1,000 tested, 69% active | AID 463116, 2010;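 active means inhibition of receptor movement into the nucleus at or above a set limit in both runs, with normal cell brightness and cell count; inconclusive means limit reached in only one run, brightness and count normal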;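 further: dexamethasone at 1 µM final in well for 30 min; nuclear minus cytoplasmic GR-EGFP mean intensity difference in channel 2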
Starred values were filed as active, the others as inactive; i = inactive; ? = inconclusive; . = no result given; + = active, no number.

SMILES	ABCB6 inh 2	Dynein cargo inh	p-CIP stab down	V-ATPase pH	Cl transport mod	Dynein inh conf
FC(F)(F)c1ccc(-c2csc(-c3ccno3)n2)cc1	100	1.6	11	-4	0.47	.
CCc1ccc(/C=C2\SC(=S)N(CCCC(=O)Nc3ccccn3)C2=O)cc1	91	-0.26	-19	4	0.62	.
COC(=O)c1cc(=O)n(-c2ccccc2)c(=Nc2ccccc2)s1	103	-3.9*	-9	5	0.067	+
COc1ccc(/C=C/C(=O)c2cc(Br)ccc2OC(=O)c2ccco2)cc1OC	106	-3.7*	0	1	-0.16	+
Cn1cc([N+](=O)[O-])c(C(=O)Nc2cc(Oc3ccccc3)cc([N+](=O)[O-])c2)n1	94	-3.9*	0	2	-0.39	+
O=c1c(Cl)c(Cl)cnn1-c1ccccc1	96	-4.6*	-4	2	-0.79	+
O=C(/C=C/c1cccc(Cl)c1)N1CCC(Cc2ccccc2)CC1	102	0.65	2	2	-4	.
CNCc1ccccc1Sc1cc(O)ccc1O	102	-4*	-9	2	-2	+
S=c1[nH]nc(-c2ccc3ccccc3n2)n1-c1ccc2ncccc2c1	94	-0.029	-5	1	0.059	.
O=C(COc1ccc(Cl)cc1Cl)OCC(=O)N1CCCc2ccccc21	91	-0.13	-2	2	0.0016	.
COc1cccc(/C(O)=C/c2nc3ccc(C(=O)NCCc4cccc(C)c4)cc3[nH]c2=O)c1	122	-2.2	-2	-4	0.013	.
Cc1[nH]c2ccccc2c1C(=O)C(=O)N1CC=C(c2ccccc2)CC1	117	3.3	-19	-6	-3.1	.
O=C(NC(=S)NNC(=O)c1ccco1)c1ccccc1	104	.	-3	-5	.	.
CCOC(=O)c1ccccc1NC(=O)COC(=O)CCC(=O)c1ccccc1	100	.	-13	0	.	.
O=c1c(Cl)c(Cl)cnn1Cc1ccccc1Cl	.	-3.9*	-22	.	-2.4	+
COc1ccc(C(=O)NNC(=S)NC(=O)c2ccc(OC)cc2)cc1	95	.	-8	-3	.	.
COc1ccc(C(=O)NC(=S)NC(C)C)cc1Br	98	1.8	-5	-3	3	.
CCCCCCN[C@H]1CCC2C3CC=C4C[C@@H](O)CC[C@]4(C)C3CC[C@@]21C (stereo partly drawn)	103	.	.	-1	.	.
CC(=O)c1c(C)[nH]c(C(=O)OCC(=O)N2CC(C)OC(C)C2)c1C (stereo not drawn)	97	.	.	1	.	.
COCCNC(=O)/C(C#N)=C/C=C/c1ccccc1[N+](=O)[O-]	97	-3.5*	-3	1	1.2	+
Cc1nc([N+](=O)[O-])c(Br)n1CC(=O)c1cccc([N+](=O)[O-])c1	100	-5.5*	-6	0	-0.43	+
CC1CCN(C(=O)c2ccc3c(Cl)c4c(nc3c2)CCCC4)CC1	99	-6*	11	2	-1.4	+
O=C(CN1CCCCC1)Nc1nc(-c2ccccc2)cs1	99	.	13	0	.	.
COc1cccc(-c2cc(C(=O)N3CCN(Cc4ccccc4)CC3)no2)c1	94	0.95	-12	-3	.	.
CCOn1c(=O)c(-c2ccc(OC)c(OC)c2)[n+]([O-])c2ccccc21	120	-3.7*	-12	0	.	i
COC(=O)c1cc(=O)n(Cc2cccs2)c(=Nc2ccccc2)s1	102	-4.4*	5	2	-0.34	+
CCN1CCN(C(=O)CN(CCc2ccccc2)S(C)(=O)=O)CC1	100	0.063	-2	-2	0.9	.
Clc1ccc(-c2nnc(Sc3nc4ccccc4o3)c3ccccc23)cc1	97	-4.1*	12	1	0.11	+
CC1CCN(CC(CS(=O)(=O)c2ccc([N+](=O)[O-])cc2)N2CCC(C)CC2)CC1 (stereo not drawn)	92	-4.7*	-2	-1	-0.55	+
O=C(O)CC1CCC(=C(Cl)Cl)C1 (stereo not drawn)	99	-4.8*	-11	4	-0.49	i
